MPTP inh: mitochondrial permeability transition pore inhibitors, primary screen, biochemical, isolated mouse mitochondria, absorbance | Ca2+ swelling absorbance, 30 min | inhibition, % at 10 µM | 360,000 tested, 1.4% active;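 active means inhibition of 50% or more, scaled per plate between neutral and stimulator controls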;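 further: 0% = DMSO wells given calcium and 100% = 1 mM EGTA wells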
EBI2 antag: EBI2 receptor antagonists, beta-arrestin recruitment, primary screen, cell-based, luminescence, 7a,25-OHC stimulation, uHTS. 360,000 tested, 0.81% active. G-protein coupled receptor 183 (Homo sapiens), P32249. 7a,25-OHC stimulated. inhibition, % at 5 µM; in the data active means inhibition above about 38%;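 further: enzyme fragment complementation signal reports receptor beta-arrestin coupling in cells; 0% = agonist plus DMSO wells and 100% = wells without agonist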
Target sequence (P32249 whole entry, looked up, the tested form may be a part): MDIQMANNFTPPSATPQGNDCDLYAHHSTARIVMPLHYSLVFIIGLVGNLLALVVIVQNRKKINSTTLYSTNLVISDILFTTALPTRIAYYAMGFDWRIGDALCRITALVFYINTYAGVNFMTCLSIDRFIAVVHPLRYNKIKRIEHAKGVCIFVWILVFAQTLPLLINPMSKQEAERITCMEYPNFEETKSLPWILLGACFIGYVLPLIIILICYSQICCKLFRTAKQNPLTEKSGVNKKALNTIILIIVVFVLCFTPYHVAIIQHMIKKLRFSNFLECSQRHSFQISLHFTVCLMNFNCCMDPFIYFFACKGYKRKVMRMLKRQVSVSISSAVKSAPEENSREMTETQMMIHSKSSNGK
NR3A LBD binder: binders of NR3A ligand-binding domain, primary screen, biophysical, differential scanning fluorimetry, uHTS. Glutamate receptor ionotropic, NMDA 3A (GRIN3A) ligand-binding domain. 340,000 tested, 2.5% active. NR3A LBD differential scanning fluorimetry, Tm shift; 0% = protein alone, 100% = glycine-bound protein. Tm shift relative to glycine control, % at 25 µM;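 active means melting temperature shift of at least 10% of the positive control shift, at one fixed dose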
SENP1 inh: human SENP1 catalytic domain inhibitors, primary screen, biochemical, FRET, uHTS | recombinant SENP1 catalytic domain, CyPet-SUMO1-YPet FRET cleavage | inhibition, % at 10 µM | Sentrin-specific protease 1 (Homo sapiens), Q9P0U3 | 360,000 tested, 0.21% active;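 active means inhibition at least 30% at 10 µM, raw YFP signal under a set limit, fluorescence ratio 0.5 to 1.5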;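 further: 0% = enzyme with DMSO and 100% = no enzyme wells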
Target sequence (Q9P0U3 419-644 limits assumed): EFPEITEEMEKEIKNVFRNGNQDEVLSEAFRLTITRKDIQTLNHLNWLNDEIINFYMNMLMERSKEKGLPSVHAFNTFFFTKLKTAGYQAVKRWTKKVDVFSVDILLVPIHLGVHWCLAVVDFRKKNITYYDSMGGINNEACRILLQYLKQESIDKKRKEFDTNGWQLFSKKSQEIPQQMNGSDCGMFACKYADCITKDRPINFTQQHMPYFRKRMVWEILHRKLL
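Controls: no-enzyme wells low, DMSO-plus-enzyme wells high control. Test system: human recombinant His6-tagged SENP1 catalytic domain enzyme. Reagent: SFCypet-SUMO1-SFYpet FRET protein substrate, 25 nM final. Doses: one dose per compound, 10 µM, 0.5% DMSO. Detection: FRET, CFP and YFP emission. Timing: 50 min reaction at room temperature.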
MPTP counter: fluorescence retest of MPTP screen hits in isolated mitochondria, single concentration | shares compounds with MPTP inh | membrane potential, Rhodamine 123 fluorescence | inhibition, % at 10 µM | 5,000 tested, 78% active; in the data active means inhibition above about 22%;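 further: 0% = DMSO vehicle and 100% = positive control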
MPTP abs DR: mitochondrial permeability transition pore inhibitors, dose response, biochemical, absorbance, uHTS hits. shares compounds with MPTP inh. AID 651561, 2012. isolated mitochondria swelling. 780 tested, 58% active. IC50, µM; in the data active means IC50 below about 20 µM
MPTP cs DR: fluorescent counter-screen in isolated mitochondria, dose response, counter-screen for MPTP inhibitor project, biochemical, fluorescence, uHTS hits. AID 651564, 2012. 780 tested, 49% active. IC50, µM. shares compounds with MPTP inh. isolated mitochondria counterscreen, fluorescence read-out; in the data active means IC50 below about 80 µM
* = called active by the depositor; i = inactive; . = no result shown. The list is not random: actives were taken first. Their share in the collection is about 4.4%.

SMILES	MPTP inh	EBI2 antag	NR3A LBD binder	SENP1 inh	MPTP counter	others
CN(C)S(=O)(=O)c1cc(NC(=O)CSc2ncc(C(F)(F)F)cc2Cl)ccc1Cl	74.5*	20.8	5.1	1.1	86.1*
O=C(NCCc1ccc(Cl)cc1)Nc1cccc(Cl)c1	94.9*	28.7	20.5*	3.4	93.5*
O=C1CC2(CCN(C(=O)c3ccc([N+](=O)[O-])cc3)CC2)Oc2ccccc21	0.7	-1.8	-0.8	1.4	.
CCC(C)c1ccc(NC(=S)NCc2cccs2)cc1 (stereo not drawn)	97.3*	16.1	7.5	-1.2	85.2*
COc1ccc(NS(=O)(=O)c2ccc(N3CCCC3)c(N)c2)cc1	78.2*	-12.4	1.0	0.3	83.8*
OCCOCCN1CCN(C(=S)Nc2ccccc2)CC1	-1.8	-8.2	-1.9	0.9	.
O=C(CN1c2ccccc2Sc2ccccc21)NNC(=S)Nc1ccc(Cl)cc1	63.2*	5.3	33.0*	-1.8	50.5*
S=C(NCc1ccco1)Nc1cc(Cl)c(Cl)cc1Cl	88.3*	0.1	-1.7	-3.2	85.0*
Cc1cc(C)c(C(O)c2ncc(-c3cccc4ccccc34)[nH]2)c(C)c1 (stereo not drawn)	3.6	5.5	.	1.4	.
CCOc1ccc(NC(=O)Nc2nc(SCC)ns2)cc1	96.8*	-5.7	37.4*	0.8	79.4*
O=C(c1ccc(O)c(Br)c1)c1cc(Br)ccc1O	94.1*	10.4	7.7	8.1	93.3*
O=C(CCCSCCCC(=O)NN=Cc1ccccc1)NN=Cc1ccccc1	10.8	20.8	2.0	2.5	.
CCOc1ccc(NCC(=O)c2ccc(C)cc2)cc1	-2.7	-6.5	-0.6	2.4	.
CCc1ccccc1Nc1ccc(C(=O)O)cc1N	62.2*	-11.3	0.5	-4.6	-3.9	MPTP abs DR=i;MPTP cs DR=>80
Cc1ccc2c(c1)c1c(n2CC(O)CNC(C)(C)C)CCCC1 (stereo not drawn)	70.3*	-35.2	-5.0	7.7	-17.6	MPTP abs DR=13.4*;MPTP cs DR=>80
N#Cc1ccc(NC(=O)NN2CCCCCC2)cc1	101.5*	1.4	7.3	1.0	86.6*
Cc1cc(C)n(CCNS(=O)(=O)c2ccc(C)c(C)c2)n1	0.3	-0.5	-0.8	2.3	.
CC(=O)c1cccc(NC(=S)NCc2ccco2)c1	1.6	3.6	-7.8	-3.3	.
O=C(O)c1ccc(/C=N/Nc2ccc(F)cc2F)cc1	2.1	-7.5	0.1	-18.3	.
COC(=O)Cn1c2ccc(OC)cc2c2nc3ccccc3nc21	3.3	14.6	1.8	23.4	.
COc1ccc(-c2cc(C3CCN(c4ccc(C(C)=O)cc4[N+](=O)[O-])CC3)[nH]n2)cc1	83.8*	8.9	-0.3	0.5	80.8*
O=[N+]([O-])c1cc(-n2cnnn2)ccc1N1CCC(Cc2ccccc2)CC1	75.3*	39.4	-0.8	3.7	57.0*
COC(=O)c1ccc(C2N=C(c3cccs3)CC(c3ccccc3O)N2)cc1 (stereo not drawn)	51.8*	-6.1	-4.1	-36.0	88.2*
CC(C)NC(=O)c1ccccc1S(=O)(=O)c1ccccc1C#N	-1.0	1.5	-0.9	0.4	.
O=C(COc1c(F)c(F)c(C(F)(F)F)c(F)c1F)Nc1ccc(N2CCOCC2)c(Cl)c1	90.2*	0.1	11.3*	-0.1	78.0*
SMILES	MPTP inh	EBI2 antag	NR3A LBD binder	SENP1 inh	MPTP counter	others
CC(C)c1ccc(CNc2c([N+](=O)[O-])c(=O)oc3ccccc23)cc1	87.1*	4.3	-16.4	0.5	94.5*
CCOC(=O)c1ccc(NC(=O)c2cccc(S(=O)(=O)N3c4ccccc4CC3C)c2)s1 (stereo not drawn)	73.5*	33.3	25.4*	1.9	73.2*
COc1ccc(NS(=O)(=O)c2cccc(NC(=O)c3ccc(Cl)nc3)c2)cc1	100.1*	-9.2	0.7	0.2	94.2*
CCn1c2ccccc2c2cc(CNCc3ccc(OC)cc3OC)ccc21	73.2*	-16.4	-1.9	2.2	37.1*
CCOc1ccc(S(=O)(=O)Nc2cc(SCC(=O)O)c(O)c3ccccc23)cc1	0.5	-9.4	-7.6	-0.2	.
CCOc1ccc(OCC(=O)Nc2ccc(OC)cc2[N+](=O)[O-])cc1	-0.8	-4.9	-2.5	-3.5	.
O=C(Nc1ccc(Cl)c(Cl)c1)Nc1ccc(Br)cc1F	99.8*	-8.6	40.1*	0.9	73.9*
FC(F)(F)c1nc(N2CCCC2)ncc1-c1nnnn1-c1ccccc1	73.4*	-19.5	-0.3	3.1	65.4*
Cc1cc(C)n(CCC(=O)N/N=C/c2cccc([N+](=O)[O-])c2)n1	0.7	0.9	0.8	1.1	.
Cc1ccc(NC(=O)CN(C)C(=O)Cn2ccsc2=N)cc1	-0.6	2.4	-0.7	-2.2	.
COCCCNCCOCCOc1ccc(Cl)cc1C(C)(C)C	61.3*	-3.3	-0.6	3.4	-15.5	MPTP abs DR=4.33*;MPTP cs DR=>80
CC(=O)N1CCCc2ccc(NS(=O)(=O)c3ccccc3)cc21	0.6	1.3	-2.6	-1.6	.
CNS(=O)(=O)c1cn(CC(=O)NCc2ccc(OC)cc2)cc1S(=O)(=O)NC	0.5	-3.9	0.6	-0.5	.
COc1ccc(Br)cc1C(=O)N/N=C/c1cccnc1	0.0	4.6	0.6	0.8	.
CCC(C(=O)OCC(=O)Nc1cc(Cl)cc(Cl)c1)c1ccccc1 (stereo not drawn)	82.4*	9.9	12.0*	2.2	90.2*
COc1cc(C(O)c2nc(-c3cc(F)cc(F)c3)cs2)ccc1F (stereo not drawn)	4.2	6.0	.	-0.4	.
CC(=O)c1ccc(NC(=S)Nc2ccc(Br)c(Cl)c2)cc1	96.2*	-4.3	29.3*	0.5	100.2*
COc1cc(/C=C2/C(=N)N3C=CSC3=NC2=O)ccc1OCCCOc1c(C)cccc1C	-1.3	19.4	-9.0	-21.6	.
CCCc1nc2ccc(C(=O)OC)cn2c1Cc1cccc(F)c1	-0.1	-5.7	.	-8.3	.
COC(=O)C1C/C(=N\NS(=O)(=O)c2ccc(C)cc2)c2ccsc2C1 (stereo not drawn)	0.6	5.6	0.3	-2.1	.
O=C(COc1cccc2cccnc12)N1CCc2ccccc21	-0.7	-2.6	-3.3	0.0	.
FC(F)Oc1ccc(NC(=S)NCc2cccnc2)cc1	-4.6	-0.4	-0.4	2.2	.
O=C(NN=Cc1ccc(O)cc1)c1ccccc1NS(=O)(=O)c1cccs1	1.1	13.2	1.2	-8.2	.
Cc1ccc(S(=O)(=O)/N=C(/Nc2ccc([N+](=O)[O-])cc2[N+](=O)[O-])c2ccccc2)cc1	86.5*	-20.9	1.4	-2.9	92.1*

Screens: PubChem, Sanford-Burnham Center for Chemical Genomics
